{"data": "Published values from different studies", "AGTR2": "Type-2 angiotensin II receptor (AGTR2, Homo sapiens, UniProt P50052)", "DRD1": "D(1A) dopamine receptor (DRD1, Homo sapiens, UniProt P21728)", "Adora2a": "Adenosine receptor A2a (Adora2a, Rattus norvegicus, UniProt P30543)", "note": "Each line is one published result; the experiments were not run side by side."}
{"SMILES": "CCCCOC(=O)NS(=O)(=O)c1sc(CC(C)C)cc1-c1ccc(OC(F)(F)F)c(Cn2ccnc2)c1", "target": "AGTR2", "read-out": "ligand displacement", "technique": "radioligand", "notes": "cell membranes", "Ki": "280 nM"}
{"SMILES": "CCC(C)[C@H](NC(=O)c1ccc(C)c(C(=O)N(C)Cc2ccccc2)c1)C(=O)O (stereo in doubt)", "target": "AGTR2", "read-out": "ligand displacement in cells", "technique": "radioligand", "Ki": "7600 nM"}
{"SMILES": "CC1Cc2ccccc2N1C(=O)NCCCCN(C)[C@@H]1Cc2cccc3[nH]c(=O)n(c23)C1 (mixture of isomers)", "target": "DRD1", "read-out": "ligand displacement", "technique": "radioligand", "Ki": "> 10000 nM"}
{"SMILES": "N#Cc1c(N)nc(SCC(N)=O)c(C#N)c1-c1cccc(O)c1", "target": "Adora2a", "read-out": "ligand displacement", "technique": "radioligand", "notes": "cell membranes", "Ki": "751 nM"}
{"SMILES": "CCc1ccc(C(=O)N[C@H](C(=O)O)C(C)CC)cc1C(=O)N(C)Cc1ccccc1 (stereo in doubt)", "target": "AGTR2", "read-out": "ligand displacement in cells", "technique": "radioligand", "Ki": "16000 nM"}
{"SMILES": "CCCC[C@H](NC(=O)[C@H](C)c1c(C)[nH]c2ccc(O)cc12)c1ncc(-c2cc3ccccc3nc2OC)[nH]1", "target": "Prostaglandin E2 receptor EP1 subtype (PTGER1, Homo sapiens, UniProt P34995)", "read-out": "cell-free assay", "Ki": "2250 nM"}
{"SMILES": "CCCCCN1CCCn2c1nc1c2c(=O)n(C)c(=O)n1C", "target": "Adora2a", "read-out": "ligand displacement", "technique": "radioligand", "notes": "cell membranes", "Ki": "3060 nM"}
{"SMILES": "N#Cc1c(N)nc(SCc2cccc(C(=O)O)c2)c(C#N)c1-c1ccccc1", "target": "Adora2a", "read-out": "ligand displacement", "technique": "radioligand", "notes": "cell membranes", "Ki": "634 nM"}
{"SMILES": "CCC(C)[C@H](NC(=O)c1ccc(C(=O)N(Cc2ccccc2)Cc2ccccc2)cc1)C(=O)O (stereo in doubt)", "target": "AGTR2", "read-out": "ligand displacement in cells", "technique": "radioligand", "Ki": "35000 nM"}
{"SMILES": "CCCCN1CCCn2c1nc1c2c(=O)n(C)c(=O)n1C", "target": "Adora2a", "read-out": "ligand displacement", "technique": "radioligand", "notes": "cell membranes", "Ki": "1750 nM"}
{"SMILES": "N#Cc1c(N)nc(SCC(N)=O)c(C#N)c1-c1ccc2c(c1)OCO2", "target": "Adora2a", "read-out": "ligand displacement", "technique": "radioligand", "notes": "cell membranes", "Ki": "429 nM"}
{"SMILES": "CN1CCCn2c1nc1c2c(=O)n(C)c(=O)n1C", "target": "Adora2a", "read-out": "ligand displacement", "technique": "radioligand", "notes": "cell membranes", "Ki": "4300 nM"}
{"SMILES": "CCC(C)[C@H](NC(=O)c1ccc(C)c(C(=O)N(CC)Cc2ccccc2)c1)C(=O)O (stereo in doubt)", "target": "AGTR2", "read-out": "ligand displacement in cells", "technique": "radioligand", "Ki": "3400 nM"}
{"SMILES": "CC(C)CCCC(C)N1CCCn2c1nc1c2c(=O)n(C)c(=O)n1C (centres unmarked)", "target": "Adora2a", "read-out": "ligand displacement", "technique": "radioligand", "notes": "cell membranes", "Ki": "2030 nM"}
{"SMILES": "CCC(C)[C@H](NC(=O)c1cccc(C(=O)N(Cc2ccccc2)Cc2ccccc2)c1)C(=O)O (stereo in doubt)", "target": "AGTR2", "read-out": "ligand displacement in cells", "technique": "radioligand", "Ki": "7500 nM"}
{"SMILES": "CCN1CCCn2c1nc1c2c(=O)n(C)c(=O)n1C", "target": "Adora2a", "read-out": "ligand displacement", "technique": "radioligand", "notes": "cell membranes", "Ki": "2650 nM"}
{"SMILES": "COc1ccccc1N1CCN(CCCCN2CCc3ccccc3C2=O)CC1", "target": "DRD1", "read-out": "cell-free assay", "technique": "radioligand", "Ki": "1620 nM"}
